High-throughput results from PubChem.
PAD4 FP inh = human PAD4 inhibitors, primary screen, biochemical, fluorescence polarization, 1536-well format; Protein-arginine deiminase type-4 (Homo sapiens), Q9UM07; recombinant PAD4, RCA probe fluorescence polarization; inhibition, % at 6.36 µM; 0.41% of 330,000 active;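 active = percent inhibition above a cutoff equal to the mean of all tested compounds plus 3 SD, cut at about 15% in these data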;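 also: 0% = PAD4 with RCA probe and DMSO and 100% = probe without PAD4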
TDP2 absorb = human TDP2 enzyme inhibitors, primary screen, biochemical, epi absorbance, recombinant enzyme; Tyrosyl-DNA phosphodiesterase 2 (Homo sapiens), O95551; T5PNP hydrolysis, p-nitrophenol absorbance 415 nm; inhibition, % at 12.8 µM; 0.34% of 370,000 active;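 active = inhibition above the mean of all tested compounds plus 3 SD, set per campaign, cut at about 25% in these data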;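 also: 0% = DMSO with enzyme and 100% = buffer with substrate but no TDP2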
Target sequence (O95551 whole entry, looked up): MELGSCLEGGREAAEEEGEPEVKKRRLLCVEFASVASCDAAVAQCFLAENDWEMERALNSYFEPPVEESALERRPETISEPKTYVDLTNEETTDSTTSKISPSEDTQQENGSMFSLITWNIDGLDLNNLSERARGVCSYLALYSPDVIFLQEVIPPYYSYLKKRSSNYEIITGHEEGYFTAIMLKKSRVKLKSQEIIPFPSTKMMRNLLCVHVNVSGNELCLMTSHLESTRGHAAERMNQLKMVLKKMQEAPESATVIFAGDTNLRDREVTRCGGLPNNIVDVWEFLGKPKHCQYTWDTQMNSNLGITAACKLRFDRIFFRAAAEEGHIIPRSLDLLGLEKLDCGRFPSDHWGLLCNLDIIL
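Evaluation: % inhibition relative to enzyme-containing and enzyme-free wells. Material: recombinant human TDP2. Benchmarks: enzyme-free and DMSO wells. Timing: enzyme reaction with compound for 2 h at 37 °C. Compound dosing: 12.8 µM only. Measured by: p-Nitrophenol epi absorbance. Reagent: T5PNP substrate at 5 mM, a TopII-DNA adduct mimic. Replication: single well per compound.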
Apaf-1 inh = inhibitors of human Apaf-1 apoptosome, primary screen, biochemical, DEVD-Rh110 fluorescence, uHTS; Apoptotic protease-activating factor 1 (Homo sapiens), O14727; reconstituted apoptosome caspase-3 activity; inhibition, % at 20 µM; 0.71% of 330,000 active; AID 489030, 2010; active = inhibition of at least 40% at 20 µM;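 also: plate controls were DMSO wells for no effect and DEVD-CHO caspase inhibitor wells for full effect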
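System – cell-free apoptosome with Apaf-1, procaspase-3 and caspase-9 · Buffer or medium – pH 7.5 Hepes buffer with CHAPS, BSA, DTT · Also added – cytochrome c with DEVD-Rh110 · Times – 30 min compound preincubation, 50 min activation, room temperature · Technique – Rh110 fluorescence intensity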
GSTO1 counter = inhibitors of recombinant GSTO1, primary screen, counter-screen for RBBP9 inhibitor project, biochemical, fluorescence polarization; AID 1974, 2009; 1.1% of 300,000 active; Glutathione S-transferase omega-1 (Homo sapiens), P78417; inhibition, % at 5.96 µM; activity-based probe fluorescence polarization;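 active = inhibition above the campaign mean inhibition plus 3 SD, cut at about 35% in these data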;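 also: 0% = GSTO1-1 with DMSO and 100% = wells lacking GSTO1-1 enzyme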
Target sequence (P78417 whole entry, looked up): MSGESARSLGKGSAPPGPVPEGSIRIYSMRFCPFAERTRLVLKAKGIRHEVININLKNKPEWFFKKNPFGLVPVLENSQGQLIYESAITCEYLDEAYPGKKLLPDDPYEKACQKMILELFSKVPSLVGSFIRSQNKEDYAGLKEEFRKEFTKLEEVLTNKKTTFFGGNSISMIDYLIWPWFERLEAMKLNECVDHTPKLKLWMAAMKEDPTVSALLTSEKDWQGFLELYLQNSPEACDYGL
TCR-CD3 inh = inhibitors of human TCR-CD3 interaction, primary screen, biochemical, fluorescence, TAMRA-labeled TCR probe; T-cell receptor (TCR); inhibition, % at 9.4 µM; 0.37% of 360,000 active; in the data active = inhibition above about 19%;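 also: recombinant mutant TCR 2C K166C tagged with TAMRA read by polarization; 0% = receptor in buffer alone and 100% = receptor with positive control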
SIAE inh = human SIAE inhibitors, primary screen, biochemical, fluorescence polarization, FP-Rh probe, 1536-well HTS; SIAE FP-Rh probe binding; 0.69% of 370,000 active; AID 1053197, 2014; inhibition, % at 9.66 µM; Sialate O-acetylesterase (Homo sapiens), Q9HAT2;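 active = inhibition above a cutoff: mean of compounds within the control limits plus 3 SD of those, cut at about 17% in these data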;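 also: 0% = plate median of compound wells and 100% = probe without SIAE protein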
Apaf-1 inh conf2 = Apaf-1 inhibitors, single-dose retest, confirmation, biochemical, fluorescence, DEVD-Rh110, 20 µM. inhibition, % at 20 µM. reconstituted apoptosome, caspase-3 DEVD-Rh110 fluorescence. 25% of 1,800 active. shares compounds with Apaf-1 inh;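 active = mean inhibition of at least 40% at 20 µM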;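 also: plate controls were DMSO wells for no effect and DEVD-CHO caspase inhibitor control wells for full effect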
Rh110 interf inh = Rh110 fluorescence interference by putative Apaf-1 inhibitors, confirmation, artefact control for Apaf-1 inhibitor project, biochemical, 20 µM. shares compounds with Apaf-1 inh. quenched caspase reaction. activation (fluorescence interference), % at 20 µM. 1,800 tested, under 10 active;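 active = signal rise of 40% or more at 20 µM, treated as a fluorescence artifact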
Apaf1 inh interf = fluorescence interference of Apaf-1 inhibitor hits, dose response, artefact control for Apaf-1 inhibitor project; shares compounds with Apaf-1 inh; fluorescence interference counterscreen, Apaf-1 assay format; IC50, µM; 460 tested, under 10 active; call rule not given here
Numbers without * were called inactive; nt = not tested or not shown; ! = not active in a repeat. Only some compounds are listed: those with a hit (about 2.4% of all), similar ones and a draw of the others.

SMILES	PAD4 FP inh	TDP2 absorb	Apaf-1 inh	GSTO1 counter	TCR-CD3 inh	SIAE inh	Apaf-1 inh conf2	Rh110 interf inh	others
COc1ccc(NC(=O)[C@@H](NC(=O)N2C[C@H]3C[C@@H](C2)c2cccc(=O)n2C3)C(C)C)cc1OC	2.4	2.6	61.7*	-6.8	6.4	12.1	7.4	1.1
CC(Oc1cccc(Cl)c1)C(=O)Nc1cc(S(=O)(=O)N2CCOCC2)ccc1N1CCCCC1 (stereo not drawn)	4.1	4.3	47.7*	-0.6	3.4	6.2	43.5*	3.2	Apaf1 inh interf=>100
O=C(NCc1ccco1)Nc1ccc2nsnc2c1	-22.2	-4.6	59.0*	4.6	-5.4	-6.0	4.4	3.7
CC(C)COCC(CN(Cc1ccccc1)c1ccccc1)N1CCCC1 (stereo not drawn)	-1.0	-3.9	48.6*	4.7	8.1	6.2	12.5	15.8
CCOc1ccc(CCN2C(=O)C(=O)N([C@H](CCCN(C)Cc3ccccc3)CNCc3ccccc3)C[C@@H]2C(C)C)cc1	nt	nt	25.9	nt	nt	nt	nt	nt
Oc1ccc2sc(-c3ccccc3O)c(-c3ccc(OCCN4CCCCC4)cc3)c2c1	nt	6.6	nt	nt	2.0	11.7	nt	nt
CCOc1ccc(NC(=O)CN(C)C(=O)c2ccc(COc3ccccc3)cc2)cc1OCC	-2.3	0.9	47.9*	nt	2.5	1.5	40.1*	4.2	Apaf1 inh interf=>100
S=C(NCc1ccc2c(c1)OCO2)Nc1ccc2nsnc2c1	-12.7	11.0	61.6*	9.7	0.1	2.2	7.6	2.1
CC[C@H](C)Cc1cn([C@@H](CCCN=C(NC(=O)OC(C)(C)C)NC(=O)OC(C)(C)C)C(=O)NCCCCCCCCCCC(=O)N2CCN(C(=O)OC(C)(C)C)CC2)nn1	1.5	nt	57.3*	11.6	nt	nt	19.3	12.9
CCC[C@@H](CN1CCC[C@H]1CN1C(N)=NC[C@@H]1Cc1ccccc1)N1C[C@@H](Cc2ccccc2)N(CCCC2CCCC2)C1=N	-0.2	nt	70.1*	nt	nt	nt	12.9	4.0
COc1ccccc1CN1CCN(C(=O)c2ccco2)CC1	0.9	11.3	-13.7	1.9	-0.9	1.4	nt	nt
CCn1c(SCC(=O)N/N=C/C=C\c2ccco2)nc2ccccc21	-8.2	-1.2	46.9*	3.3	-4.9	14.0	15.7	-5.7
Cc1ccc(S(=O)(=O)/N=C2\C=C(NS(=O)(=O)c3ccccc3)C(=O)c3ccccc32)cc1	nt	17.9	nt	nt	-0.8	-6.3	nt	nt
Cc1ccc(S(=O)(=O)NCc2ccccc2)cc1C(=O)N1CCN(c2ccccc2)CC1	2.0	-0.7	58.3*	nt	4.1	-4.3	39.6	7.6
Cc1ccc(Cn2cc(CN3CC=CS3(=O)=O)nn2)cc1	nt	0.0	nt	nt	nt	6.5	nt	nt
CC1=C(C(=O)OCc2ccc3c(c2)OCO3)C(c2ccccc2OCc2ccccc2)NC(=O)N1 (stereo not drawn)	-5.9	3.0	21.3	-15.9	-3.8	-7.5	nt	nt
COc1ccc(OCc2cc(C(=O)NC3CCOCC3)no2)c2ccccc12	-9.6	18.1	40.6*	23.4	2.1	-8.5	37.3	-3.0
Oc1cc(NCCc2cccnc2)cc2cccnc12	6.5	15.4	56.0*	nt	-0.4	2.8	47.1*	4.8	Apaf1 inh interf=>100
CC[C@H](C)Cc1cn([C@@H](CCCCN)C(=O)NCCCCCCCCCCC(=O)N2CCNCC2)nn1	-0.1	5.0	45.6*	8.7	1.7	6.3	11.1	15.7
O=C(COC(=O)/C=C/c1cccs1)Nc1ccc(Cl)cc1F	-1.0	0.4	-1.1	nt	-4.0	-4.4	nt	nt
O=[N+]([O-])c1cc(F)c2cccnc2c1O	0.8	6.1	64.2*	58.4*	0.6	9.4	29.3	8.3
COc1ccc(S(=O)(=O)N2CCCCCC2)cc1C(=O)NCCc1ccccc1	-3.3	-1.3	46.6*	nt	4.8	-5.5	36.1	-7.0
CCCOc1cc2c(C#N)c(N3CCCC3)nc(N)c2c(N)n1	-16.2	2.3	97.6*	5.3	-1.2	0.2	73.5*	2.6	Apaf1 inh interf=>100
CCCCN(CC)c1nc(N)c2c(N)nc(OCC)cc2c1C#N	-16.5	-9.8	97.8*	15.0	0.1	1.5	15.5	11.4
COc1cccc(-c2sc3ccccc3c2-c2ccc(OCCN3CCCC3)cc2)c1	-0.2	0.5	71.0*	nt	8.5	-1.7	24.5	14.3
SMILES	PAD4 FP inh	TDP2 absorb	Apaf-1 inh	GSTO1 counter	TCR-CD3 inh	SIAE inh	Apaf-1 inh conf2	Rh110 interf inh	others
O=[N+]([O-])c1ccc(C=Nc2cccc3ccccc23)s1	-20.7	nt	68.1*	18.9	nt	nt	9.9	-0.6
Cn1c(Nc2ccccc2)nc2ccccc21	0.6	0.9	-3.8	-0.1	-1.6	4.2	nt	nt
O=C(NCc1ccco1)/C(=C/c1ccco1)NC(=O)c1ccco1	-4.0	-5.0	1.8	11.4	-3.1	1.3	nt	nt
CC[C@@H](C)[C@@H]1CN([C@@H](CN2CCC[C@H]2CN2C(N)=NC[C@H]2CC(C)C)C(C)C)C(=N)N1CCc1ccc(Cl)c(Cl)c1	0.7	-2.3	62.9*	nt	-7.5	6.4	22.5	14.3
CCCCCCCN1N=C(C)C(C(=O)c2ccccc2)C1=O (stereo not drawn)	0.5	-5.3	2.0	-3.0	-5.1	0.8	nt	nt
O=C(N[C@H]1CC[C@@H](CCNS(=O)(=O)c2ccccc2Cl)O[C@@H]1CO)c1ccccc1	nt	-12.2	nt	nt	4.3	-2.5	nt	nt
O=C(COC(=O)CNC(=O)c1ccccc1)NCCc1ccccc1	-3.5	3.6	-3.2	0.8	9.0	10.6	nt	nt
Cn1cc(-c2coc3c(C(=O)NCc4cccnc4)cccc23)cn1	nt	-3.5	nt	nt	-9.2	0.8	nt	nt
CCOc1cccc(/C(O)=C2/C(=O)C(=O)N(CCOC)C2c2ccc(C)o2)c1 (stereo not drawn)	-1.6	-2.4	17.8	5.8	5.0	4.0	nt	nt
S=C(Nc1ccccc1)N1CCCN1c1ccccc1	-3.1	7.3	-3.9	5.9	-3.0	1.0	nt	nt
COC(=O)C1=C(C)N(Cc2ccccc2)C(=NCc2cccc(Cl)c2)N[C@H]1c1ccccc1	1.5	nt	56.0*	nt	nt	nt	15.8	12.4
CCn1c(SCC(=O)N2CCCC2)nc2c(c1=O)SCC2	1.7	-14.7	14.3	-1.0	5.0	-1.2	nt	nt
CCC[C@@H](CN1CCC[C@H]1CN1C(N)=NC[C@H]1CC(C)C)N1C[C@@H]([C@H](C)CC)N(CCc2ccc(Cl)c(Cl)c2)C1=N	3.1	-9.2	64.0*	nt	-2.5	6.1	13.9	4.6
